Data set [1] concerns Mus musculus. The data set can be described thus: Biodistribution of intravenously injected [82Br]-labeled compound in muscle of BDF1 female mice bearing subcutaneous Lewis lung carcinoma after 0.5 hours. The data set is classed as ADME, organism-based, Muscle tissue. The settings on record: in vivo, iv. In a few lines:
(§1)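 Female BDF1 mice with subcutaneous Lewis lung carcinoma given an iv injection of [82Br]-labelled nucleoside, 47-130 μg carrying 20-60 kBq 82Br. Tissues were excised, weighed wet and γ-counted. Values are percent injected dose per gram of wet tissue, mean ± standard deviation of six animals, with organ-to-tumour ratios derived.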

The subject of data set [2] is Mus musculus. Nature of the data set: Biodistribution of intravenously injected [82Br]-labeled compound in gut of BDF1 female mice bearing subcutaneous Lewis lung carcinoma after 2 hours. The format is ADME, organism-based. The settings on record: in vivo, iv. In a few lines: as §1
Data set [3] deals with Mus musculus. The data set can be described thus: Biodistribution of intravenously injected [82Br]-labeled compound in muscle of BDF1 female mice bearing subcutaneous Lewis lung carcinoma after 8 hours. The format is ADME, organism-based, Muscle tissue. The settings on record: in vivo, iv. Put shortly:
as §1

The test system of data set [4] is Mus musculus. Nature of the data set: Biodistribution of intravenously injected [82Br]-labeled compound in liver of BDF1 female mice bearing subcutaneous Lewis lung carcinoma after 0.50 hours. The data set is classed as ADME, organism-based. The settings on record: in vivo, iv, 0.5 h. In a few lines:
as §1

The subject of data set [5] is Mus musculus. Nature of the data set: Biodistribution of intravenously injected [82Br]-labeled compound in tumor of BDF1 female mice bearing subcutaneous Lewis lung carcinoma after 4 hr. The data set is classed as ADME, organism-based. As to conditions: in vivo, iv.
For data set [6], the system named is Mus musculus. Nature of the data set: Biodistribution of intravenously injected [82Br]-labeled compound in heart of BDF1 female mice bearing subcutaneous Lewis lung carcinoma after 0.50 hours. The data set is classed as ADME, organism-based. The settings on record: in vivo, iv, 0.5 h. Put shortly:
as §1

Data set [7] deals with Mus musculus. Nature of the data set: Biodistribution of intravenously injected [82Br]-labeled compound in gut of BDF1 female mice bearing subcutaneous Lewis lung carcinoma after 0.50 hours. The format is ADME, organism-based. As to conditions: in vivo, iv, 0.5 h. Put shortly: (§2)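 82Br-labeled nucleoside given intravenously to female BDF1 mice bearing subcutaneous Lewis lung carcinoma, at 47-130 μg carrying 20-60 kBq. Mice sacrificed at each time point. Wet-weighed tissues γ-counted. Values are percent injected dose per gram wet tissue, mean ± SD, n = 6.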

Data set [8] deals with Mus musculus. Nature of the data set: Biodistribution of intravenously injected [82Br]-labeled compound in muscle of BDF1 female mice bearing subcutaneous Lewis lung carcinoma after 24 hours. The data set is classed as ADME, organism-based, Muscle tissue. The settings on record: in vivo, iv. In a few lines: as §1
Data set [9] has as its system Mus musculus. Nature of the data set: Biodistribution of intravenously injected [82Br]-labeled compound in lung of BDF1 female mice bearing subcutaneous Lewis lung carcinoma after 1 hours. The format is ADME, organism-based. As to conditions: in vivo, iv. In a few lines: as §1
The subject of data set [10] is Mus musculus. Nature of the data set: Biodistribution of intravenously injected [82Br]-labeled compound in stomach of BDF1 female mice bearing subcutaneous Lewis lung carcinoma after 8 hours. As to conditions: in vivo, iv. The format is ADME, organism-based.
Data set [11] deals with Mus musculus. Nature of the data set: Biodistribution of intravenously injected [82Br]-labeled compound in tumor of BDF1 female mice bearing subcutaneous Lewis lung carcinoma after 8 hours. The data set is classed as ADME, organism-based. As to conditions: in vivo, iv.
Data set [12] relates to Mus musculus. Nature of the data set: Biodistribution of intravenously injected [82Br]-labeled compound in bone of BDF1 female mice bearing subcutaneous Lewis lung carcinoma after 0.5 hours. The data set is classed as ADME, organism-based, Bone element. As to conditions: in vivo, iv. Put shortly:
as §2

The subject of data set [13] is Mus musculus. Nature of the data set: Biodistribution of intravenously injected [82Br]-labeled compound in spleen of BDF1 female mice bearing subcutaneous Lewis lung carcinoma after 24 hours. The data set is classed as ADME, organism-based. The settings on record: in vivo, iv.
Data set [14] has as its system Mus musculus. Nature of the data set: Biodistribution of intravenously injected [82Br]-labeled compound in skin of BDF1 female mice bearing subcutaneous Lewis lung carcinoma after 24 hours. The format is ADME, organism-based, Zone of skin. As to conditions: in vivo, iv. In a few lines:
as §1

The test system of data set [15] is Mus musculus. Nature of the data set: Biodistribution of intravenously injected [82Br]-labeled compound in gut of BDF1 female mice bearing subcutaneous Lewis lung carcinoma after 1 hours. The data set is classed as ADME, organism-based. The settings on record: in vivo, iv. Put shortly: as §2
Data set [16] has as its system Mus musculus. Nature of the data set: Biodistribution of intravenously injected [82Br]-labeled compound in stomach of BDF1 female mice bearing subcutaneous Lewis lung carcinoma after 2 hours. The settings on record: in vivo, iv. The data set is classed as ADME, organism-based.
Data set [17] has as its system Mus musculus. The data set can be described thus: Biodistribution of intravenously injected [82Br]-labeled compound in gut of BDF1 female mice bearing subcutaneous Lewis lung carcinoma after 24 hours. The format is ADME, organism-based. As to conditions: in vivo, iv. In a few lines: as §1
The subject of data set [18] is Mus musculus. The data set can be described thus: Biodistribution of intravenously injected [82Br]-labeled compound in blood of BDF1 female mice bearing subcutaneous Lewis lung carcinoma after 2 hours. The format is ADME, organism-based. The settings on record: in vivo, iv. In a few lines: as §2
The test system of data set [19] is Mus musculus. Nature of the data set: Biodistribution of intravenously injected [131I]-labeled compound in muscle of BDF1 female mice bearing subcutaneous Lewis lung carcinoma after 2 hours. The data set is classed as ADME, organism-based, Muscle tissue. As to conditions: in vivo, iv. Put shortly: (§3)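 Female BDF1 mice with subcutaneous Lewis lung carcinoma given i.v. 0.5-1.8 μg of 131I-labeled nucleoside (55-110 kBq). Killed at set times. Tissues weighed wet and γ-counted. Radioactivity expressed as percent injected dose per gram wet tissue, mean ± SD of six animals.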

The test system of data set [20] is Mus musculus. The data set can be described thus: Biodistribution of intravenously injected [131I]-labeled compound in stomach of BDF1 female mice bearing subcutaneous Lewis lung carcinoma after 0.25 hours. The data set is classed as ADME, organism-based. As to conditions: in vivo, iv. Put shortly: as §3
Data set [21] concerns Mus musculus. Nature of the data set: Biodistribution of intravenously injected [131I]-labeled compound in gut of BDF1 female mice bearing subcutaneous Lewis lung carcinoma after 0.50 hours. The data set is classed as ADME, organism-based. The settings on record: in vivo, iv, 0.5 h. Put shortly:
(§4)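 Female BDF1 mice bearing subcutaneous Lewis lung carcinoma received a single intravenous dose of 0.5-1.8 μg of the 131I-labeled nucleoside (55-110 kBq). They were sacrificed at set times, and tissues were weighed wet and γ-counted. Activity is expressed as percent of injected dose per gram of wet tissue, given as mean ± standard deviation for six animals.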

In data set [22] the test system is Mus musculus. The data set can be described thus: Biodistribution of intravenously injected [131I]-labeled compound in tumor of BDF1 female mice bearing subcutaneous Lewis lung carcinoma after 24 hours. The settings on record: in vivo, iv. The data set is classed as ADME, organism-based. Put shortly: as §3
For data set [23], the system named is Mus musculus. Nature of the data set: Biodistribution of intravenously injected [131I]-labeled compound in tumor of BDF1 female mice bearing subcutaneous Lewis lung carcinoma after 4 hr. The data set is classed as ADME, organism-based. As to conditions: in vivo, iv. Put shortly:
as §3

Data set [24] deals with Mus musculus. Nature of the data set: Biodistribution of intravenously injected [131I]-labeled compound in spleen of BDF1 female mice bearing subcutaneous Lewis lung carcinoma after 0.50 hours. The format is ADME, organism-based. The settings on record: in vivo, iv, 0.5 h. Put shortly:
as §3

Data set [25] has as its system Mus musculus. The data set can be described thus: Biodistribution of intravenously injected [131I]-labeled compound in blood of BDF1 female mice bearing subcutaneous Lewis lung carcinoma after 1 hours. The data set is classed as ADME, organism-based. As to conditions: in vivo, iv. In a few lines: as §4
Data set [26] deals with Mus musculus. The data set can be described thus: Biodistribution of intravenously injected [131I]-labeled compound in spleen of BDF1 female mice bearing subcutaneous Lewis lung carcinoma after 1 hours. The data set is classed as ADME, organism-based. As to conditions: in vivo, iv. Put shortly: as §3
For data set [27], the system named is Mus musculus. Nature of the data set: Biodistribution of intravenously injected [131I]-labeled compound in lung of BDF1 female mice bearing subcutaneous Lewis lung carcinoma after 0.5 hours. The data set is classed as ADME, organism-based. The settings on record: in vivo, iv. In a few lines:
as §4

For data set [28], the system named is Mus musculus. Nature of the data set: Biodistribution of intravenously injected [131I]-labeled compound in muscle of BDF1 female mice bearing subcutaneous Lewis lung carcinoma after 4 hours. The data set is classed as ADME, organism-based, Muscle tissue. As to conditions: in vivo, iv. Put shortly:
as §3

The subject of data set [29] is Mus musculus. The data set can be described thus: Biodistribution of intravenously injected [82Br]-labeled compound in blood of BDF1 female mice bearing subcutaneous Lewis lung carcinoma after 4 hours. The data set is classed as ADME, organism-based. As to conditions: in vivo, iv, in the assay text read “[131I]-labeled” for “[82Br]-labeled”.
Data set [30] concerns Mus musculus. Nature of the data set: Biodistribution of intravenously injected [131I]-labeled compound in heart of BDF1 female mice bearing subcutaneous Lewis lung carcinoma after 1 hours. The format is ADME, organism-based. As to conditions: in vivo, iv. Put shortly: as §4
Data set [31] relates to Mus musculus. Nature of the data set: Biodistribution of intravenously injected [131I]-labeled compound in heart of BDF1 female mice bearing subcutaneous Lewis lung carcinoma after 0.25 hours. The settings on record: in vivo, iv. The format is ADME, organism-based. In a few lines: as §4
Data set [32] relates to Mus musculus. The data set can be described thus: Biodistribution of intravenously injected [131I]-labeled compound in skin of BDF1 female mice bearing subcutaneous Lewis lung carcinoma after 4 hours. The data set is classed as ADME, organism-based, Zone of skin. The settings on record: in vivo, iv. Put shortly:
as §3

Data set [33] has as its system Mus musculus. Nature of the data set: Biodistribution of intravenously injected [131I]-labeled compound in stomach of BDF1 female mice bearing subcutaneous Lewis lung carcinoma after 0.50 hours. The settings on record: in vivo, iv, 0.5 h. The data set is classed as ADME, organism-based. In a few lines:
as §3

Molecules are shown by their SMILES.

Consider `O=c1[nH]c(=O)n([C@H]2O[C@@H](CO)[C@H](O)[C@H]2F)cc1Br`, for which the Injected dose/g in the data set on Mus musculus [1] came out at 0.4%; in the data set with Mus musculus [2] it was 0.41%; with Mus musculus [3], 0.14%; with Mus musculus [4], 0.65%; with Mus musculus [5], 0.37%; with Mus musculus [6], 0.76%. Besides, the Injected dose/g in the data set with Mus musculus [7] is on record as 0.72%; with Mus musculus [8], 0.09%; with Mus musculus [9] it was 0.52%; in the data set with Mus musculus [10], 0.53%; in the data set on Mus musculus [11], 0.46%; in the data set on Mus musculus [12] it was 0.3%. In addition, the Injected dose/g is given as 0.24% with Mus musculus [13]; 0.22% in the data set on Mus musculus [14]; 0.42% in the data set on Mus musculus [15]; 0.52% in the data set on Mus musculus [16]; 0.22% in the data set on Mus musculus [17]; 0.79% with Mus musculus [18].
For `O=c1[nH]c(=O)n([C@@H]2O[C@H](CO)[C@@H](O)[C@H]2F)cc1I`, the Injected dose/g with Mus musculus [19] stood at 1.3%; with Mus musculus [20] it was 3.7%; with Mus musculus [21] it was 2.8%; with Mus musculus [22] it was 0.08%; with Mus musculus [23], 3.3%; in the data set on Mus musculus [24], 2.9%. Further, the Injected dose/g is reported as 13.3% with Mus musculus [25]; 2.5% in the data set with Mus musculus [26]; 7.5% with Mus musculus [27]; 1.3% with Mus musculus [28]; 8.5% in the data set on Mus musculus [29]; 5.8% with Mus musculus [30]. Further, the Injected dose/g is 7% with Mus musculus [31], 3.5% in the data set on Mus musculus [32] and 4.6% in the data set on Mus musculus [33].
